Source: ChEMBL document CHEMBL3046238, “Synthesis and biological activity evaluation of 1,2,3-thiadiazole derivatives as potential elicitors with highly systemic acquired resistance” (2009)

How the values were obtained:
Type in all cases: functional
Tobacco mosaic virus [1] = test: (§1) Induction of systemic acquired resistance against Tobacco mosaic virus (TMV) in tobacco plants exposed to 2000 ug/mL compound through irrigation based soil treatment followed by 7 days culture under green house conditions assessed as inhibition of viral growth in leaves infected with Tobacco mosaic virus (TMV) measured 72 hr post viral infection by half-leaf juice rubbing method; design: scale not given: the % may be the effect or the level left
Procedure, shortened: (§2)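 Tobacco plants received compound by leaf spray or by soil irrigation, with double-distilled water as CK. Newly grown leaves were then rub-inoculated with TMV (5.88×10-2 μg/mL), and plants were kept at 25 °C for 72 h. Lesions on inoculated leaves were counted. Inhibition = (CK−A)/CK×100 from mean lesion numbers versus control.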

Tobacco mosaic virus [2] = test: as §1, with “500” for “2000”, “leaf spray” for “irrigation based soil treatment”; design: scale not given: the % may be the effect or the level left; procedure, shortened: as §2
Tobacco mosaic virus [3] = test: as §1, with “1000” for “2000”, “leaf spray” for “irrigation based soil treatment”; design: scale not given: the % may be the effect or the level left; procedure, shortened: as §2
Tobacco mosaic virus [4] = test: Antiviral activity against Tobacco mosaic virus (TMV) infected tobacco leaves exposed to 100 ug/mL for 20 min assessed as inhibition of viral growth measured 72 hr post compound treatment compound by half-leaf juice rubbing method
Procedure, shortened: (§3)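 Half-leaf method on tobacco. A fresh leaf from a plant at the 5-6 leaf age was rub-inoculated with TMV (5.88×10-2 μg/mL) and cut along the main vein. One half was immersed in compound solution and the other in double-distilled water, each for 20 min. Halves were kept at 25 °C and 100% humidity for 72 h, then lesions were counted. Three replicates were run. Inhibition = (CK−A)/CK×100 from mean lesion numbers.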

Tobacco mosaic virus [5] = test: In vivo antiviral activity against Tobacco mosaic virus (TMV) infected tobacco leaves exposed to 50 ug/mL for 20 min assessed as inhibition of viral growth measured 72 hr post compound treatment compound by half-leaf juice rubbing method; procedure, shortened: as §3
Tobacco mosaic virus [6] = test: In vivo antiviral activity against Tobacco mosaic virus (TMV) infected tobacco leaves exposed to 500 ug/mL for 20 min assessed as inhibition of viral growth measured 72 hr post compound treatment compound by half-leaf juice rubbing method; procedure, shortened: as §3
Tobacco mosaic virus [7] = test: Antiviral activity against Tobacco mosaic virus (TMV) infected tobacco leaves exposed to 1000 ug/mL for 20 min assessed as inhibition of viral growth measured 72 hr post compound treatment compound by half-leaf juice rubbing method; procedure, shortened: as §3
Tobacco mosaic virus [8] = test: as §1, with “100” for “2000”; design: scale not given: the % may be the effect or the level left; procedure, shortened: as §2
Tobacco mosaic virus [9] = test: In vivo antiviral activity against Tobacco mosaic virus (TMV) infected tobacco leaves exposed to 1000 ug/mL for 20 min assessed as inhibition of viral growth measured 72 hr post compound treatment compound by half-leaf juice rubbing method; procedure, shortened: as §3
Tobacco mosaic virus [10] = test: as §1, with “50” for “2000”, “leaf spray” for “irrigation based soil treatment”; design: scale not given: the % may be the effect or the level left; procedure, shortened: as §2
Tobacco mosaic virus [11] = test: Antiviral activity against Tobacco mosaic virus (TMV) infected tobacco leaves exposed to 50 ug/mL for 20 min assessed as inhibition of viral growth measured 72 hr post compound treatment compound by half-leaf juice rubbing method; procedure, shortened: as §3
Tobacco mosaic virus [12] = test: as §1, with “50” for “2000”; design: scale not given: the % may be the effect or the level left; procedure, shortened: as §2
Tobacco mosaic virus [13] = test: as §1, with “1000” for “2000”; design: scale not given: the % may be the effect or the level left; procedure, shortened: as §2
Tobacco mosaic virus [14] = test: In vivo antiviral activity against Tobacco mosaic virus (TMV) infected tobacco leaves exposed to 100 ug/mL for 20 min assessed as inhibition of viral growth measured 72 hr post compound treatment compound by half-leaf juice rubbing method; procedure, shortened: as §3
Tobacco mosaic virus [15] = test: as §1, with “leaf spray” for “irrigation based soil treatment”; design: scale not given: the % may be the effect or the level left; procedure, shortened: as §2
Tobacco mosaic virus [16] = test: as §1, with “100” for “2000”, “leaf spray” for “irrigation based soil treatment”; design: scale not given: the % may be the effect or the level left; procedure, shortened: as §2
Tobacco mosaic virus [17] = test: as §1, with “500” for “2000”; design: scale not given: the % may be the effect or the level left; procedure, shortened: as §2
Tobacco mosaic virus [18] = test: Antiviral activity against Tobacco mosaic virus (TMV) infected tobacco leaves exposed to 500 ug/mL for 20 min assessed as inhibition of viral growth measured 72 hr post compound treatment compound by half-leaf juice rubbing method; procedure, shortened: as §3
Tobacco mosaic virus [19] = test: Antiviral activity against Tobacco mosaic virus (TMV) infected tobacco leaves exposed to 2000 ug/mL for 20 min assessed as inhibition of viral growth measured 72 hr post compound treatment compound by half-leaf juice rubbing method; procedure, shortened: as §3
Tobacco mosaic virus [20] = test: In vivo antiviral activity against Tobacco mosaic virus (TMV) infected tobacco leaves exposed to 2000 ug/mL for 20 min assessed as inhibition of viral growth measured 72 hr post compound treatment compound by half-leaf juice rubbing method; procedure, shortened: as §3

| SMILES | Activity (Tobacco mosaic virus [1]) [%] | Activity (Tobacco mosaic virus [2]) [%] | Activity (Tobacco mosaic virus [3]) [%] | growth inhibition (GI) (Tobacco mosaic virus [4]) [%] | growth inhibition (GI) (Tobacco mosaic virus [5]) [%] | growth inhibition (GI) (Tobacco mosaic virus [6]) [%] | growth inhibition (GI) (Tobacco mosaic virus [7]) [%] | Activity (Tobacco mosaic virus [8]) [%] | growth inhibition (GI) (Tobacco mosaic virus [9]) [%] | Activity (Tobacco mosaic virus [10]) [%] | growth inhibition (GI) (Tobacco mosaic virus [11]) [%] | Activity (Tobacco mosaic virus [12]) [%] | Activity (Tobacco mosaic virus [13]) [%] | growth inhibition (GI) (Tobacco mosaic virus [14]) [%] | Activity (Tobacco mosaic virus [15]) [%] | Activity (Tobacco mosaic virus [16]) [%] | Activity (Tobacco mosaic virus [17]) [%] | growth inhibition (GI) (Tobacco mosaic virus [18]) [%] | growth inhibition (GI) (Tobacco mosaic virus [19]) [%] | growth inhibition (GI) (Tobacco mosaic virus [20]) [%] |
| --- | --- | --- | --- | --- | --- | --- | --- | --- | --- | --- | --- | --- | --- | --- | --- | --- | --- | --- | --- | --- |
| O=C(O)c1cccc2nnsc12 [1,2,3-benzothia-diazole-7-carboxylic acid] | 2 | 5 | 8 | 5 | 0 | 5 | 6 | 0 | 18 | 3 | 7 | 10 | 8 | 8 | 12 | 0 | 5 | 3 | 8 |  |
| O=C1NCNC(=O)N1 |  | 5 |  |  |  | 42 |  |  |  |  |  |  |  |  |  |  | 8 | 49 |  |  |
| CC(N)CC(=O)O (stereo not drawn) | 80 | 50 | 55 | 4 | 0 | 5 | 0 | 54 | 10 | 0 | 0 | 46 | 80 | 9 | 65 | 30 | 72 | 7 | 5 | 8 |
